Values joined by “and” are separate entries in the source; they are usually repeats but may differ in a detail not shown here. Identical values can stand only once.
What was measured:
[1] = Excretion after intravenous dose in rats; format: in vivo; settings: data held on files at Roche
Multiple ascending dose = format: in vivo, human
How it was run: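 MAD study in healthy men and women: oral doses of 50, 100 or 200 mg or placebo (6:3), given with food; first dose on day 1. Plasma (K3EDTA) sampled 0.5–48 h after the first dose. Test compound measured by liquid–liquid extraction and LC-MS/MS, calibration range 1.00–1000 ng/mL. Linearity judged from dose-normalised concentration–time profiles.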

Solubility = format: physicochemical
human P‐gp = human P‐gp (Homo sapiens, UniProt P08183); test: In vitro P-gp transport studies; format: in vitro ADME; settings: up to RO5459072 concentrations of 100 μM; data held on files at Roche
Chain of human P‐gp (P08183 whole entry): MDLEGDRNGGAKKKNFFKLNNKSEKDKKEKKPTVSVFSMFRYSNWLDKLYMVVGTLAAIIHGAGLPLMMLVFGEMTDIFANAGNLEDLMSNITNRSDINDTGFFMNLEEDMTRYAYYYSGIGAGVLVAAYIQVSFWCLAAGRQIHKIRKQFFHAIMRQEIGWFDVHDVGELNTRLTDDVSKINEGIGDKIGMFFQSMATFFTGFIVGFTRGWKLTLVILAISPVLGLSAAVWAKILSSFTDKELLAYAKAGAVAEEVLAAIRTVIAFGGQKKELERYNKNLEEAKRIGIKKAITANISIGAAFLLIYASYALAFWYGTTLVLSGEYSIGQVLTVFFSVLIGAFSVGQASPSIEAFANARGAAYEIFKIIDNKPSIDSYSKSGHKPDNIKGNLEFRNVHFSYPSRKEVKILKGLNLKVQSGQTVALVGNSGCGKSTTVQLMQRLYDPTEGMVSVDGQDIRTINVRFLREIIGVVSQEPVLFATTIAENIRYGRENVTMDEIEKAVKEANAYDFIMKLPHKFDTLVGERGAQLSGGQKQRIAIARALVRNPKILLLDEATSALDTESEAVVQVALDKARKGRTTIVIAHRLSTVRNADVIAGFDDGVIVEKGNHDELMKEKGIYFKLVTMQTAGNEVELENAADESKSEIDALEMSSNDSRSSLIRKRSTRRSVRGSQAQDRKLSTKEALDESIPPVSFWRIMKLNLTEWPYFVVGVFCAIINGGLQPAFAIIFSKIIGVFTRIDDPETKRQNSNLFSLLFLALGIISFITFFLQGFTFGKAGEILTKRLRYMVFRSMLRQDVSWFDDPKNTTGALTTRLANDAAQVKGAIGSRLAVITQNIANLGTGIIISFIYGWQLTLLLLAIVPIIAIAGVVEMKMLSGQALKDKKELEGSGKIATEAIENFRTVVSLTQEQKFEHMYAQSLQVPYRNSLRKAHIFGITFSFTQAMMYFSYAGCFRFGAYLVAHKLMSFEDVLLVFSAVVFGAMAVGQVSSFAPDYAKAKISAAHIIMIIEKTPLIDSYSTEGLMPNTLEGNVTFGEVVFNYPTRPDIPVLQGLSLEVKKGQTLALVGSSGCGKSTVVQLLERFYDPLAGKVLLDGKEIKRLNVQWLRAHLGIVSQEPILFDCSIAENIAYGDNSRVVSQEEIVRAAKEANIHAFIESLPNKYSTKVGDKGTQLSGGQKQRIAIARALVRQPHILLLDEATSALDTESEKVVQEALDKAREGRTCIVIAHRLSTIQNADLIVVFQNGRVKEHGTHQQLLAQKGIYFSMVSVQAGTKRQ

Single ascending dose = format: in vivo, human
How it was run: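 SAD study in healthy volunteers: micronised drug in hard-gelatine capsules without excipients, given orally after an overnight fast of at least 8 h (1, 3, 30, 100, 300, 600 mg), or 100 mg after a high-fat high-calorie breakfast. Plasma (K3EDTA) sampled 0.5–48 h after dosing and assayed by LC-MS/MS (1.00–1000 ng/mL). Parameters derived by noncompartmental analysis.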

[2] = BCS/BDDCS classification and permeability; format: physicochemical
[3] = Population compartmental PK model; format: in vivo, human
How it was run: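 Pooled first-dose plasma concentrations (816 samples) from 39 healthy volunteers, SAD (fasted 1–600 mg; fed 100 mg) and MAD (fed 50–200 mg). Analysed in NONMEM 7.3 with ADVAN9 and first-order conditional estimation. 1- and 2-compartment models tested, with first-order absorption with or without lag time or transit compartments. IIV log-normal. Visual predictive checks used 500 simulations. Reported as estimate (% RSE).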

metabolic enzyme = test: In vitro enzymology studies, time-dependent metabolic enzyme inhibition; format: in vitro ADME; settings: RO5459072 and its metabolites; data held on files at Roche
cathepsin‐S = test: Inhibition of cathepsin-S enzyme activity throughout the dosing interval; format: in vivo, human; settings: 50 mg dose
[4] = Safety and tolerability, MAD study; format: in vivo, human; settings: healthy volunteers, doses up to 200 mg BID for 7 days
How it was run: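 Single-centre, randomised, double-blind, placebo-controlled MAD study: 22 healthy men and women dosed with food, single dose on day 1, then BID (50, 100, 200 mg) or OD (100 mg) on days 3–9. Active and placebo assigned 6:3. Safety and tolerability assessed before and after dosing and at various time points.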

[5] = Safety and tolerability, SAD study; format: in vivo, human; settings: healthy volunteers, single oral dose up to 600 mg
How it was run: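 First-in-human, single-centre, randomised, double-blind, placebo-controlled interleaved-cohort study: 17 healthy men and women in 2 cohorts with 4 periods each. Single oral doses from 1 to 600 mg given fasted, at least 14 days apart. Safety and tolerability assessed before and after dosing and at various time points.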

[6] = interindividual variability, CV% (% RSE) [shrinkage]

fraction of dose found unchanged in the faeces [1]: 50%
half-life (Multiple ascending dose; both, human, plasma, oral, average estimated terminal half-lives, fed, 50 mg, 100 mg, 200 mg doses): 480 to 600 min
PK linearity (Multiple ascending dose; fed condition from 50 to 100 mg): linear
solubility (Solubility): < 20 µg/mL
saturability of human P-gp (human P‐gp): not saturable
Tmax (Single ascending dose; both, human, plasma, oral, 100 mg, Tmax, fed): 5 h
half-life (Single ascending dose; both, human, plasma, oral, 600 mg, noncompartmental analysis apparent terminal half-life, fasted, highest doses between 100 and 600 mg): 780 to 960 min
increase in systemic exposure with dose (Single ascending dose; fasted, doses <10 mg): more than dose proportional
increase in systemic exposure with dose (Single ascending dose; fasted, doses >30 mg): less than dose proportional
Tmax delay fed versus fasted (Single ascending dose; fed later than fasted): approximately 1 hour
decrease of estimated average half-life by food (noncompartmental analysis) (Single ascending dose; fed versus fasted): approximately 4 hours
Biopharmaceutics Classification System class [2]: 2
permeability [2]: highly permeable
CL/F, apparent total clearance ([3]; fasted and fed conditions, estimate (% RSE)): 9.38 (3.65) L h^−1
kaFaPI, first-order absorption rate constant of the proximal intestine ([3]; fasted, doses > 3 mg (10 to 600 mg), estimate (% RSE)): 2.05 h^−1 and 2.05 (6.29) h^−1
kaFaDI, first-order absorption rate constant of the distal intestine ([3]; fasted, doses > 3 mg, estimate (% RSE)): 0.065 h^−1 and 0.065 (9.31) h^−1
apparent fraction of the total dose absorbed from the distal intestine ([3]; fasted, on average for doses between 10 and 600 mg): ~ 16%
IIV of D50 [3, 6]: 38.5% (27.3) [40.9%] CV%
IIV of FFaDI [3, 6]: 32.1% (38.9) [41.0%] CV%
IIV of Vc/F [3, 6]: 24.0% (15.0) [14.6%] CV%
IIV of kaFaPI for doses > 3 mg [3, 6]: 33.8% (13.8) [2.44%] CV%
IIV of kaFe [3, 6]: 39.2% (14.8) [4.21%] CV%
time-dependent metabolic enzyme inhibition (metabolic enzyme): absence
SMILES: Cn1cc(-c2ccc(S(=O)(=O)[C@@H]3C[C@@H](C(=O)NC4(C#N)CC4)N(C(=O)C4(C(F)(F)F)CC4)C3)c(C(F)(F)F)c2)cn1 [RO5459072]
inhibition of cathepsin-S enzyme activity in average throughout the dosing interval (cathepsin‐S): about 93%
tolerability [4]: tolerated similarly to placebo
tolerability [5]: similarly tolerated to placebo
